From PubChem
S1P4 ag: S1P4 receptor agonists, primary screen, cell-based; Sphingosine 1-phosphate receptor 4 (Homo sapiens), O95977; S1P4-expressing cell line, agonist reporter assay; activation, % at 4.98 µM; 220,000 compounds, 0.35% hits; in the data active means activation above about 11%;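 further: 0% = DMSO vehicle and 100% = reference agonist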
NPY-Y1 antag: NPY-Y1 receptor antagonists, primary screen, cell-based | 200,000 compounds, 1% hits | HEK293-CNG Y1 cells, membrane potential fluorescence; NPY at EC95, then isoproterenol | inhibition, % at 3.6 µM | Neuropeptide Y receptor type 1 (Homo sapiens), P25929;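 active means inhibition above the campaign mean inhibition of all tested compounds plus 3 SD, cut at about 20% in these data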;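 further: 0% = DMSO wells given NPY plus isoproterenol and 100% = isoproterenol alone without NPY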
Target sequence (P25929 whole entry, looked up): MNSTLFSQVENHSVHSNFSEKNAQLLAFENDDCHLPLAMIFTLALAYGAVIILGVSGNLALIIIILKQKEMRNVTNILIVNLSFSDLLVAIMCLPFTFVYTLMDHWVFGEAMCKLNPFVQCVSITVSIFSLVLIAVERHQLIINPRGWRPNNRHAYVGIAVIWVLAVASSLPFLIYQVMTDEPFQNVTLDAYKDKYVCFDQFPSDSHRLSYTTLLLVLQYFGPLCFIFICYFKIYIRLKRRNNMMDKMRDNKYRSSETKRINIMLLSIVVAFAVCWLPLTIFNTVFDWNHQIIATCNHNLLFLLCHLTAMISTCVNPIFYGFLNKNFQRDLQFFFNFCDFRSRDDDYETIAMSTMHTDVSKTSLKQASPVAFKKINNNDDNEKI
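Material: HEK293 Y1/CNG channel cell line | Also added: NPY (25 nM), isoproterenol (1 µM), Ro 20-1724 (25 µM) | Compound: One concentration, 3.6 µM, in 0.4% DMSO | Schedule: 3 h dye uptake, 1 h room-temperature compound, 45 min post-isoproterenol | Signal: Membrane-potential fluorescent dye readout | Read-out: % inhibition of NPY effect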
NPY-Y2 PAM-ag: NPY-Y2 potentiators or agonists, primary screen, cell-based; activation, % at 3.6 µM; AID 1359, 2008; cells expressing NPY-Y2, potentiator/agonist read-out; 220,000 compounds, 0.45% hits; Neuropeptide Y receptor type 2 (Homo sapiens), P49146; in the data active means activation above about 27%;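 further: cells stimulated with NPY near EC25 plus isoproterenol at EC100; 0% = vehicle plus submaximal agonist and 100% = vehicle plus saturating agonist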
NPY-Y2 antag: NPY-Y2 receptor antagonists, primary screen, cell-based; NPY-Y2 expressing cells, antagonist mode; inhibition, % at 2.7 µM; 140,000 compounds, 0.99% hits; AID 793, 2007; in the data active means inhibition above about 17%;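 further: 0% = vehicle with agonist challenge and 100% = reference antagonist with challenge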
NPY-Y1 PAM-ag: NPY-Y1 receptor potentiators or agonists, primary screen, cell-based | Neuropeptide Y receptor type 1 (Homo sapiens), P25929 | NPY-Y1 expressing cells, potentiator/agonist activation | activation, % at 3.6 µM | 220,000 compounds, 0.37% hits | AID 1304, 2008; in the data active means activation above about 33%, passing the limit was not always enough;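 further: cells stimulated with NPY at EC10 then isoproterenol at EC100; 0% = low agonist plus stimulus and 100% = saturating agonist plus stimulus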
S1P4 antag: S1P4 receptor antagonists, primary screen, cell-based; inhibition, % at 4.98 µM; 220,000 compounds, 0.26% hits; AID 1510, 2009; Sphingosine 1-phosphate receptor 4 (Homo sapiens), O95977; S1P4-expressing cells, antagonist mode, reporter read-out; in the data active means inhibition above about 29%;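 further: 0% = wells stimulated with agonist and 100% = vehicle wells without agonist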
Starred values were filed as active, the others as inactive; / = no result shown. In the library only some 2.4% were active in any assay of this set; here they are far more common.

SMILES	S1P4 ag	NPY-Y1 antag	NPY-Y2 PAM-ag	NPY-Y2 antag	NPY-Y1 PAM-ag	S1P4 antag
Cc1cc(N=Nc2ccccc2)c(NCC(O)C(O)C(O)CO)cc1C (configuration not stated)	0.2	-16.3	56.6*	/	73.2*	-9.6
C=CCOc1ccc2ccccc2c1CNCCCN1CCOCC1	0.6	20.8*	-18.4	20.1*	-19.5	-3.4
COc1ccccc1CCN=C(N)NS(=O)(=O)c1ccccc1	0.5	-0.4	14.2	/	2.4	-5.1
O=C(Nc1ccccc1C(=O)NCCc1ccccc1)c1ccco1	-4.1	11.5	-6.9	0.8	5.6	-14.2
O=C(/C=C/c1ccco1)Nc1cccnc1	0.3	-0.3	-9.8	/	12.4	-0.6
O=C(CC(c1ccccc1)c1cc(Br)ccc1O)NCc1ccco1 (configuration not stated)	2.9	-6.9	2.1	1.1	1.4	-26.6
COc1ccc(N=CC2=C(Nc3ccc(OC)cc3)c3c(C)nn(-c4ccccn4)c3CC2)cc1	-2.0	20.7*	2.8	13.3	-18.0	8.0
COCCNC(=O)c1ccccc1NC(=O)c1cccc([N+](=O)[O-])c1C	1.0	2.7	-1.5	/	3.1	-4.5
C[C@@H]1C=C[C@](Cc2ccccc2)(C(=O)NCCc2c[nH]c3ccccc23)N1C(=O)c1ccccc1	-1.1	34.6*	-0.5	18.6*	-29.9	17.8
Cc1ccc(NC(=O)c2ccccc2F)nc1	2.2	-4.8	-0.4	4.0	3.2	-25.7
CC1CCCCN1C(=O)Cc1ccc(Cl)cc1 (configuration not stated)	4.1	-0.6	-0.2	2.4	-3.1	-17.1
CCOC(=O)c1ccc(N=c2sc(C(=O)OC)cc(=O)n2CCCN2CCOCC2)cc1	0.3	0.1	10.6	5.8	12.3	59.8*
COC(=O)N(NC(=O)C(O)(c1ccccc1)c1ccccc1)c1ccccc1	-0.2	33.4*	-10.7	22.2*	-37.5	4.2
Cc1ccc2nc(-c3cccnc3)c(Nc3ccccc3C)n2c1	0.6	-5.8	41.2*	/	46.1*	7.4
COc1ccc(-c2noc(CCC(=O)NCc3cc(Br)ccc3OC)n2)cc1	-2.5	1.7	3.0	5.7	-31.9	-0.7
COc1ccc(CCNC2CC(=O)N(CCc3ccc(OC)c(OC)c3)C2=O)cc1OC (configuration not stated)	0.1	-4.5	-1.7	4.5	-15.6	-19.1
COc1cccc(C(=O)CN2CCN(S(=O)(=O)c3ccc(Br)cc3)CC2)c1	0.7	-2.4	-0.4	0.4	5.1	-25.4
O=C(CCCn1c(=O)oc2ccccc21)NC1CCCCCC1	1.5	1.6	-4.4	/	9.8	-0.9
COc1cccc(S(=O)(=O)NCc2ccc(C(=O)Nc3ccc(Cl)c(Cl)c3)cc2)c1	-1.9	-11.9	23.4	0.8	44.0*	6.3
COc1cccc(-c2cc(C(F)(F)F)nc(-n3ccc([N+](=O)[O-])n3)n2)c1	1.0	21.3*	6.4	/	8.4	-1.5
CCc1cccc2c1NC(=O)[C@]21[C@@H]2C(=O)N(Cc3ccccc3)C(=O)[C@@H]2[C@@H]2CCCN21	10.2	0.7	9.1	-2.1	24.6	-11.8
O=C(Cc1ccccc1)N/N=C/c1ccc2c(c1)OCO2	0.4	1.1	7.0	/	23.3	-2.8
COc1ccc(Nc2nc(N3CCCCC3)nc3ccccc23)c(OC)c1	-2.5	40.8*	-7.1	49.6*	-23.6	-10.3
C=CCc1ccccc1OCC(O)CN1CCN(c2ccccc2F)CC1 (configuration not stated)	-1.0	-12.5	86.9*	5.2	94.5*	12.7
Cc1ccc(S(=O)(=O)N2CCN(C)CC2)cc1-c1nnc2c3ccccc3c(C)nn12	0.8	36.8*	-3.5	40.1*	-39.5	3.2
SMILES	S1P4 ag	NPY-Y1 antag	NPY-Y2 PAM-ag	NPY-Y2 antag	NPY-Y1 PAM-ag	S1P4 antag
CCN1CCN(CC(O)COc2ccc(C(C)=O)cc2)CC1 (configuration not stated)	-0.9	-1.8	-10.4	1.4	-7.2	-26.8
Nc1nc(-c2ccccc2)c(N=Nc2cccnc2)s1	1.3	-19.3	57.3*	/	65.3*	-16.3
C=CCN1C(c2ccccc2)=CS/C1=C(\C#N)c1nnc2n1CCCCC2	-0.4	1.2	1.4	-1.5	1.0	-4.7
O=C(Nc1nncs1)c1ccc(S(=O)(=O)c2ccccc2)cc1	1.6	-0.2	-2.3	5.5	-15.9	-17.2
O/N=C/c1cc(Br)ccc1OCc1ccc(F)cc1	4.5	16.1	-2.3	17.6*	-15.2	-19.9
COc1ccccc1N1CCN(CC(O)COc2ccc3c(c2)OCO3)CC1 (configuration not stated)	1.9	-0.2	-7.9	/	-8.4	-8.3
